Key:
human IP6K2 = target: T1, human IP6K2 (Homo sapiens, UniProt Q9UHH9); test: IP6K2 TR-FRET assay for ADP detection; format: biochemical; settings: read-out: IC50 for IP6K2; TR-FRET Adapta, 400 nM IP6K2, 10 µM ATP, 10 µM InsP6
T1 sequence (Q9UHH9 1-426): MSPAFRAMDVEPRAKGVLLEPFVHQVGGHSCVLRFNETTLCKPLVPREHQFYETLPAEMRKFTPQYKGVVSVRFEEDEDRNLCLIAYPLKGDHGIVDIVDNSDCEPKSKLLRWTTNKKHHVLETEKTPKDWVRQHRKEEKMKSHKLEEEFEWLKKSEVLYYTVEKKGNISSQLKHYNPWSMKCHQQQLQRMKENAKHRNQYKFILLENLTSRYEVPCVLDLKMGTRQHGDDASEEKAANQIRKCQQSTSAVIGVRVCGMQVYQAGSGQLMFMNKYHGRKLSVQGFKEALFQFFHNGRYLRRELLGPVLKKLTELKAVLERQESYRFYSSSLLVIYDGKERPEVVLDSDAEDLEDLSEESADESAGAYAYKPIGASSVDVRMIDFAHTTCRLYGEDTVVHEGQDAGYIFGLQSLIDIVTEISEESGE
Procedure, shortened: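 Buffer: 50 mM HEPES pH 7.5, 0.01% Brij-35, 10 mM MgCl2, 1 mM EGTA. Test compound (3-fold, 10-point dilutions) preincubated 10–20 min at room temperature with enzyme, then ATP/InsP6 added; 30 min reaction. Detection: 2 nM Eu-anti-ADP antibody, 12 nM ADP tracer, 10 mM EDTA (final), 30 min. 665/615 nm ratio; inhibition scaled DMSO-only (0%) to no-enzyme (100%); ~20% ATP turnover.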

IP6K1 = IP6K1 (Homo sapiens, UniProt Q92551); settings: cited from earlier work
IP6K1, sequence (Q92551 whole entry, species assumed): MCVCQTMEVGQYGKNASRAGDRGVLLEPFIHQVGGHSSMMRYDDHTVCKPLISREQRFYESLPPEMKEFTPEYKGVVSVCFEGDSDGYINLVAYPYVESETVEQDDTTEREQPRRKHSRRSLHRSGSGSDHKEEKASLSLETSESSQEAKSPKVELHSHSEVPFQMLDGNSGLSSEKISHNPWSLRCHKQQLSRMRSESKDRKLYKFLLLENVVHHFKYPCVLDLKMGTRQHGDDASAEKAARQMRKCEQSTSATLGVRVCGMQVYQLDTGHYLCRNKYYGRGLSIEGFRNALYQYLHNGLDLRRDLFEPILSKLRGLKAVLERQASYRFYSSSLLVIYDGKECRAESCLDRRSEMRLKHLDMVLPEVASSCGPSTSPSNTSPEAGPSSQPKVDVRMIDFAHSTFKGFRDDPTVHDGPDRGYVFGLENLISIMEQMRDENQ

## O=[N+]([O-])c1ccc(CNc2nc(NCc3cccc(C(F)(F)F)c3)nc3nc[nH]c23)cc1 [TNP, N2-(m-(trifluoromethyl)benzyl) N6-(p-nitrobenzyl)purine]
Human IP6K2
  IC50: 7.36 µM
IP6K1; read-out: IC50 previously reported for IP6K1
  IC50: 0.43 µM
IP6K1; read-out: Ki previously reported for IP6K1
  Ki: 0.24 µM

Reference: article PMC6148399 (SLAS discovery : advancing life sciences R & D, 2018)
